{"source": "paper PMC7340344", "about": "(Journal of medicinal chemistry, 2020)", "key": {"PCAF": {"target": "PCAF (Homo sapiens, UniProt Q92831)", "sequence (Q92831 whole entry)": "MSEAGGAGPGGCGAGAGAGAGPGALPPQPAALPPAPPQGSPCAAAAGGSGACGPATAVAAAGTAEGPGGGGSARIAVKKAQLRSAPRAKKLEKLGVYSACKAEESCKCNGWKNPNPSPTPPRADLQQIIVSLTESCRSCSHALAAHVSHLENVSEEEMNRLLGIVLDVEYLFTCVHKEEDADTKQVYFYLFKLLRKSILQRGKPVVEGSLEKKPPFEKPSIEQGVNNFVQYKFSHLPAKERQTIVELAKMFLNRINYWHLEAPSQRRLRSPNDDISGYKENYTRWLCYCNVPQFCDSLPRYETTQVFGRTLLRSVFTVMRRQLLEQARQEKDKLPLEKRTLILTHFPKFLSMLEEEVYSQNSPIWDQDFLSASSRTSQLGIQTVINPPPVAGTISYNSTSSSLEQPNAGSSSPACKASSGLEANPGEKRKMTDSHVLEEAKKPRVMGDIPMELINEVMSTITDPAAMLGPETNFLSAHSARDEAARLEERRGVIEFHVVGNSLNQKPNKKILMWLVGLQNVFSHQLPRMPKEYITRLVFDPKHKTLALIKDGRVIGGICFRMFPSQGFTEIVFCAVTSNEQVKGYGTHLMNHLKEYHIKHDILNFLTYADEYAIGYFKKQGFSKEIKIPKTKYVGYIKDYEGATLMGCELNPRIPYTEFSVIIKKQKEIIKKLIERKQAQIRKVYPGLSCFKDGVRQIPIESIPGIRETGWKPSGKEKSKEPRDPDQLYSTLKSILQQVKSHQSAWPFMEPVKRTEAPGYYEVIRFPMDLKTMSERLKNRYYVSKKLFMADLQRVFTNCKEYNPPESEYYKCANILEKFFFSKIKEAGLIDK", "assay": "Inhibition of PCAF", "format": "biochemical"}, "[1]": {"system": "ER+ breast cancer MCF-7 cells", "assay": "RNA sequencing and gene set enrichment analysis", "format": "cell-based, human", "settings": "MCF-7, 6 μM, 48 hours, with estradiol 10 nM; p < 0.001", "summary_of_the_method": "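MCF-7 cells were starved for 7 days in phenol red-free DMEM with 10% charcoal-treated FBS. They were then given test compound (6 μM) or DMSO, with or without estradiol (10 nM), for 48 h. Total RNA was sequenced as stranded, rRNA-depleted libraries (HiSeq 2500, paired-end) and mapped to hg38. FPKM values were quantile-normalized and analysed by GSEA against MSigDB and the siRNA p300-knockdown signature (GSE31873, C4–2B cells).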"}, "MCF-7": {"system": "MCF-7", "assay": "Cell growth inhibition, MCF-7", "format": "cell-based", "settings": "Homo sapiens, MCF7, read-out: Antiproliferative activity EC50 (μM), MCF-7"}, "Kasumi-1 leukemia cells": {"system": "Kasumi-1 leukemia cells", "assay": "Western blot of cellular histone acetylation", "format": "cell-based", "settings": "Kasumi-1 cells, 12h, 5 and 10 μM", "summary_of_the_method": "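Kasumi-1 cells (10^6/well) were exposed to test compound at 0, 5 and 10 μM for 12 h. Total histones were extracted by kit, and 2 μg per lane were separated by SDS-PAGE and transferred to PVDF. Blots were probed with antibodies to H3K9Ac, H3K18Ac, H3K27Ac and total H3, then with an anti-rabbit IgG secondary.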"}, "Myst3": {"target": "Myst3 (Homo sapiens, UniProt Q92794)", "sequence (Q92794 whole entry)": "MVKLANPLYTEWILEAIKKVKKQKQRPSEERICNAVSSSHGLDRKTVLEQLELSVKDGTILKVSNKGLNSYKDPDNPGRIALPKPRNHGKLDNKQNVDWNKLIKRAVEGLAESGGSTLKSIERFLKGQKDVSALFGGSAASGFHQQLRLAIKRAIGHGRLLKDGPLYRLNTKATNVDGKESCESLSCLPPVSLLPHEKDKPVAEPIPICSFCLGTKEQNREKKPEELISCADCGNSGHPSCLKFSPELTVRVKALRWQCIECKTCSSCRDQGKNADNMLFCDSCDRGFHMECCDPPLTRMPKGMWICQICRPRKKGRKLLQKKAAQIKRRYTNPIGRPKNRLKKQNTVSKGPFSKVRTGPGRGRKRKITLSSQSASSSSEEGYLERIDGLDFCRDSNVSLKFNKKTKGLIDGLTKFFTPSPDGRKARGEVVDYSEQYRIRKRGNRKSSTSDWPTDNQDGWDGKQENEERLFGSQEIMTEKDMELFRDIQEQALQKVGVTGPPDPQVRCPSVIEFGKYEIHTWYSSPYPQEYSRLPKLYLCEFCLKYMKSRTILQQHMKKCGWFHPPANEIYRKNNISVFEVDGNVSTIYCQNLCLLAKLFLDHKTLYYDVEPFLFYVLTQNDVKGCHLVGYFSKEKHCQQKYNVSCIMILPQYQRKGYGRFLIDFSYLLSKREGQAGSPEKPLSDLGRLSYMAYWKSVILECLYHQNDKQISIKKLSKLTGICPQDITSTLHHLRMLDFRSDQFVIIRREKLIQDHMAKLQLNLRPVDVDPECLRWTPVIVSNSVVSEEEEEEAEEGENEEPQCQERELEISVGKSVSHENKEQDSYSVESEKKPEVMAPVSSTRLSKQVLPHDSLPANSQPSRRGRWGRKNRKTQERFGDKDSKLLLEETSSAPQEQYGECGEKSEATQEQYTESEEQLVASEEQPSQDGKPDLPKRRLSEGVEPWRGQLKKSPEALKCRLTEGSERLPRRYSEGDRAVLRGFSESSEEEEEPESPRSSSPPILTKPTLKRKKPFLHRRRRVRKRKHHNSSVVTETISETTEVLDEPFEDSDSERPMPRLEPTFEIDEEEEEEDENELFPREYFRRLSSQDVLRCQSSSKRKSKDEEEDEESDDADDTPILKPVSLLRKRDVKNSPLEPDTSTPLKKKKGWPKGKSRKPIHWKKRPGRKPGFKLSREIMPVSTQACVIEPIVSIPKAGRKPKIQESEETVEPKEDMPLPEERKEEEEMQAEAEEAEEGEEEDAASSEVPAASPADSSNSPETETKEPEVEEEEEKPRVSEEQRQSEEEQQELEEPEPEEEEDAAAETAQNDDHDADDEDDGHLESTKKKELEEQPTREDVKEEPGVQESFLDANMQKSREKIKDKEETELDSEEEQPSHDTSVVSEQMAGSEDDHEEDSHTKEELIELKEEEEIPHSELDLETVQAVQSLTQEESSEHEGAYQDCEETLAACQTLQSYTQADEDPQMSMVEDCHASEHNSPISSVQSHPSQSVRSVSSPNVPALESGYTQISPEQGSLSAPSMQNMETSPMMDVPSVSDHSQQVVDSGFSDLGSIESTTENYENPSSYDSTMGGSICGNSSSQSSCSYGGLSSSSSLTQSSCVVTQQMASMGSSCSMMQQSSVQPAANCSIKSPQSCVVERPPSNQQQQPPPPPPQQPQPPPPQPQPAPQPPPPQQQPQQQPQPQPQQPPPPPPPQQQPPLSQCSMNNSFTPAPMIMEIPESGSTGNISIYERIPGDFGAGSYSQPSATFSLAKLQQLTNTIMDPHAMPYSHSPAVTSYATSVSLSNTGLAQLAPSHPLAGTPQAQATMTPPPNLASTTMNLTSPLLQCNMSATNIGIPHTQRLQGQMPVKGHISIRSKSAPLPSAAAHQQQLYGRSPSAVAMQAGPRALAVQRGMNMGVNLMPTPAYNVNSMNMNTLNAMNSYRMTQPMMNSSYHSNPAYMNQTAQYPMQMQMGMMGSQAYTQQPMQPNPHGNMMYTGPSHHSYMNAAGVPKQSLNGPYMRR", "assay": "Inhibition of Myst3", "format": "biochemical"}, "p300 HAT": {"target": "T1, p300 HAT (Homo sapiens, UniProt Q09472)", "T1 sequence (Q09472 1195-1673)": "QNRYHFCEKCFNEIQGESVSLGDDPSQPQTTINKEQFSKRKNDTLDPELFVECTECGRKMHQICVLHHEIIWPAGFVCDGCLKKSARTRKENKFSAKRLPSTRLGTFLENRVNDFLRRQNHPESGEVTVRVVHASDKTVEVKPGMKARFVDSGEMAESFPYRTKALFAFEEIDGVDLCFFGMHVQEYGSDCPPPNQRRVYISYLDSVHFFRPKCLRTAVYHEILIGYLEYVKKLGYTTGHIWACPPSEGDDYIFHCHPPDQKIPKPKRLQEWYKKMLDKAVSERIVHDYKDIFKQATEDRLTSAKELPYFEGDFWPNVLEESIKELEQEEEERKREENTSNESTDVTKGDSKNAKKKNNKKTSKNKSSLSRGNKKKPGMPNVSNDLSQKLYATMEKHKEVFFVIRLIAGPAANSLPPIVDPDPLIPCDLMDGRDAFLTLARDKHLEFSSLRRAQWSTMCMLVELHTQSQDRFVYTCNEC", "assay": "Steady-state enzyme kinetics, mode of inhibition", "format": "biochemical", "summary_of_the_method": "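Radiometric filter-binding assay with recombinant human GST-p300 HAT domain (residues 1195-1673) expressed in E. coli, at 10 nM. Enzyme was preincubated with test compound for 10 min at 25 °C in 50 mM phosphate, pH 7.0, with 0.01% Brij-35. Histone H3 (1-21) peptide and 3H-Ac-CoA/Ac-CoA started the reaction, with Ac-CoA or peptide concentration varied. After 30 min at 25 °C, formic acid stopped it; peptide was captured on P81 paper, washed with NaHCO3 and scintillation-counted.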"}, "LSD1": {"target": "LSD1 (Homo sapiens, UniProt O60341)", "assay": "Inhibition of LSD1", "format": "biochemical"}, "p300 HAT and histone H4": {"target": "T2, p300 HAT and histone H4 (Homo sapiens, UniProt Q09472)", "T2 sequence (Q09472 1287-1663 limits assumed)": "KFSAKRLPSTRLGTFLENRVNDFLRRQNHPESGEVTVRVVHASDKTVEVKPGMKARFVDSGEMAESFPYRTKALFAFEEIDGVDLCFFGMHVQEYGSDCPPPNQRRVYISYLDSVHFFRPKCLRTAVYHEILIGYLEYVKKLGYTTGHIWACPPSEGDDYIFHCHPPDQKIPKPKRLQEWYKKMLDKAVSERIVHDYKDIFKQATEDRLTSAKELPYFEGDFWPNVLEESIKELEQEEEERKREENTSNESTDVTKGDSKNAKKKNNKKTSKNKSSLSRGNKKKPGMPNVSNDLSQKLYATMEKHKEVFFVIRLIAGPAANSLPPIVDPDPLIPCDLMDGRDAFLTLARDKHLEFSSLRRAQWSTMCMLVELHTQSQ", "assay": "Alpha assay, binding between p300 HAT and histone H4 peptide"}, "p300/CBP HAT": {"system": "p300/CBP HAT", "settings": "cited from earlier work"}}, "note": "Counter-ions that a name gives are not always drawn."}
{"smiles": "CC(C)(C)c1ccc(-c2cc(CNCC3CCNCC3)sc2-c2ccc(C(C)(C)C)cc2)cc1", "note": "[Compound 12, 1-(4,5-bis(4-(tert-Butyl)phenyl)thiophen-2-yl)-N-(piperidin-4-ylmethyl)methanamine hydrochloride]", "values": [{"measurement": "inhibition of PCAF activity at 50 μM", "setting": "PCAF", "result": "did not significantly inhibit"}, {"measurement": "NES, gene set upregulated by estradiol", "setting": "[1]", "result": "−9.19"}, {"measurement": "NES, genes suppressed by estradiol", "setting": "[1]", "result": 7.41}, {"measurement": "normalized enrichment score (NES), genes suppressed by p300 knockdown (GSE31873)", "setting": "[1]", "result": "−3.32"}, {"measurement": "EC50", "setting": "MCF-7", "result": "~3", "unit": "µM"}, {"measurement": "cellular acetylation of histone H3K9, H3K18 and H3K27", "setting": "Kasumi-1 leukemia cells", "result": "significantly inhibit"}, {"measurement": "inhibition of Myst3 activity at 50 μM", "setting": "Myst3", "result": "did not significantly inhibit"}, {"measurement": "mode of inhibition against the cofactor Ac-CoA", "setting": "p300 HAT; Ac-CoA 0.5 - 8 μM (0.07-[…] Km)", "result": "non-competitive"}, {"measurement": "mode of inhibition against the substrate histone", "setting": "p300 HAT; histone peptide 2 - 100 μM", "result": "competitive"}, {"measurement": "inhibition of LSD1 activity at 50 μM", "setting": "LSD1", "result": "did not significantly inhibit"}]}
{"smiles": "CNC(=O)Nc1ccc2c(c1)CC[C@@]21OC(=O)N(CC(=O)N(Cc2ccc(F)cc2)[C@@H](C)C(F)(F)F)C1=O", "note": "[Compound A-485, reference compound]", "values": [{"measurement": "effect on binding between p300 HAT and histone H4 (in words)", "setting": "p300 HAT and histone H4", "result": "did not affect the binding"}, {"measurement": "mode of inhibition", "setting": "p300/CBP HAT", "result": "competitive against the enzyme cofactor acetyl coenzyme A (Ac-CoA)"}]}
